This note sets out measurements from ChEMBL document CHEMBL1130854, “Diarylsulfonamides as selective, non-peptidic thrombin inhibitors” (Bioorg Med Chem Lett, 1998).

Usually Ki stands for the equilibrium dissociation constant of an inhibitor or competing ligand from its target. The low end stands for tighter binding, the high end for weaker binding.

Assay [1] is described as follows: Compound was tested for the concentration which causes a doubling of the thrombin clotting time of human plasma. The format is functional. Put shortly: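 Human plasma thrombin clotting time measured across inhibitor concentrations (μM). Coagulation time (sec) fitted to y = a + b·x^c, a being the uninhibited clotting time and b, c shape/location parameters. Value taken as the concentration that doubles the clotting time (IC200).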

The nature of assay [2]: Inhibitory activity against trypsin/plasmin/factor Xa.
The next assay addresses Prothrombin (Homo sapiens, UniProt P00734). The assay can be described thus: Inhibitory activity against thrombin.

Bounds are passed on as bounds.

In assay [1], `O=S(=O)(Nc1cccc(OCCNc2ccncc2)c1)c1ccccc1` registered an IC200 of 2.3 µM. In addition, the inhibition constant (Ki) in assay [2] was above 500 µM.

Consider `Cc1cc(NS(=O)(=O)c2ccccc2)cc(OCCNc2ccncc2)c1`, for which the Ki was 0.023 µM on Prothrombin and above 500 µM in assay [2]. Besides, the IC200 in assay [1] was 0.29 µM.

With `Cc1cc(NS(=O)(=O)c2ccccc2)cc(OCCCCN=C(N)N)c1`, the Ki on Prothrombin is 0.18 µM; in assay [2], above 500 µM. In addition, the IC200 in assay [1] was 10 µM.

In the case of `Cc1cc(NS(=O)(=O)c2ccccc2)cc(OCCN=C(N)N)c1`, the Ki on Prothrombin was 2 µM; in assay [2], above 500 µM. The same compound came in with an IC200 in assay [1] of 38 µM.

For `Cc1cc(NS(=O)(=O)c2ccccc2)cc(OCCCCCN)c1`, the values for the Ki (on Prothrombin; in assay [2]) were 9.9 µM and above 500 µM, respectively. For the same compound, the IC200 in assay [1] was above 250 µM.

Turning to `Cc1cc(NS(=O)(=O)c2ccccc2)cc(OCCCN=C(N)N)c1`, the results for the Ki (on Prothrombin; in assay [2]) were 0.63 µM and above 500 µM, respectively. In assay [1], this compound displayed an IC200 of 10 µM.

Turning to `Cc1cc(NS(=O)(=O)c2ccccc2)cc(OCCCCCN=C(N)N)c1`, the Ki on Prothrombin was 6.4 µM; in assay [2] it was above 500 µM. This compound showed an IC200 in assay [1] of 188 µM.

Regarding `Cc1cc(NS(=O)(=O)c2ccccc2)cc(OCCCN)c1`, the inhibition constant (Ki) was 170 µM at Prothrombin and above 500 µM in assay [2]. Also, the IC200 in assay [1] was above 250 µM.

For `Cc1cc(NS(=O)(=O)c2ccccc2)cc(OCCCCN)c1`, the Ki on Prothrombin was 6.5 µM; in assay [2] it was above 500 µM. Also, the IC200 in assay [1] is 179 µM.

As for `Cc1cc(NS(=O)(=O)c2ccccc2)cc(OCCN)c1`, the inhibition constant Ki on Prothrombin is 240 µM; in assay [2] it was above 500 µM. Also, the IC200 in assay [1] is above 250 µM.

With `Cc1cc(NS(=O)(=O)c2ccccc2)cc(OCCCCCCN)c1`, the Ki on Prothrombin is 9 µM; in assay [2] it was above 500 µM. Further, the IC200 in assay [1] is above 250 µM.

For the compound `Cc1cc(NS(=O)(=O)c2ccccc2)cc(OCCCCCCN=C(N)N)c1`, the figures for the inhibitory constant (Ki) (on Prothrombin; in assay [2]) were 7 µM and above 500 µM, respectively. This compound came in with an IC200 in assay [1] of 237 µM.
